Source: PubChem (several laboratories)
Compounds with a hit are over-represented: about 1.7% of the library has one in this group of screens.
IDE cell inh – inhibitors of human insulin-degrading enzyme in cells. HEK cells, FAbetaB cleavage, fluorescence polarization. inhibition, % at 5.59 µM. 320,000 tested, 0.41% active. AID 434962;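 active means percent inhibition above the average of all tested compounds plus 3 SD, set per screening campaign, cut at about 16% in these data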;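 further: IDE supplied by intact live HEK cells; FP after avidin binding of uncleaved biotin substrate so inhibition keeps polarization high; 0% = DMSO wells and 100% = 60 µM reference IDE inhibitor Ii1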
Tb MetRS inh – Trypanosoma brucei MetRS inhibition; purified T. brucei MetRS, ATP depletion, Kinase-Glo luminescence; inhibition, % at 11.9 µM; 360,000 tested, 0.4% active; AID 624268;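 active means inhibition above a per-plate cutoff of the control wells' mean inhibition plus 3 SD, cut at about 5.5% in these data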;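 further: 0% = DMSO wells median and 100% = median of wells with control inhibitor compound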
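Measured by: Kinase-Glo luciferase luminescence reporting remaining unconsumed ATP. Material: purified T. brucei MetRS enzyme. Doses: 11.9 µM compound single dose, 0.9% DMSO. Medium: HEPES buffer containing pyrophosphatase, BSA, spermine, DTT. Times: 15 min preincubation, 2 h reaction, all 25 °C. Reagent: methionine, ATP and bulk E. coli tRNA.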
CSN inh – CSN deneddylation inhibition; inhibition, % at 12.5 µM; Purified CSN, SCF-Nedd8-OG deneddylation, fluorescence polarization; 360,000 tested, 0.38% active; AID 651999;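 active means pattern-corrected inhibition above about 35%, with an unprinted fluorescence ratio check between 0.5 and 1.5, limit read from the data, passing the limit was not always enough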;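 further: 0% = enzyme with substrate and 100% = substrate without enzyme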
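Material: human Csn5 produced in HEK293T cells; Input: enzyme 0.24 nM; Reagent: SCFSkp2-Nedd8OG substrate at 10 nM final; Dosing: 12.5 µM compound; Incubation: 90 min reaction at room temperature; Detection: fluorescence polarization of the substrate; Evaluation: % inhibition of substrate cleavage by Csn5; Control set: substrate-only high control, full reaction low control.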
HNF4A DNA FP – change in binding of human HNF4 alpha to DNA; 360,000 tested, 0.3% active; activity change, % at 10 µM; HNF4a-FITC DNA binding, fluorescence polarization, 1 h; P41235; in the data active means activity change above about 30%, passing the limit was not always enough
IDE cell activ – activators of human insulin-degrading enzyme in cells; P14735; HEK cells, FAbeta-B cleavage, fluorescence polarization; 0% vehicle, 100% cell-free pure enzyme wells; activation, % at 5.96 µM; 340,000 tested, 0.073% active; AID 493087;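 active means activation above the mean of all tested compounds plus 3 SD, set per screening campaign, cut at about 17% in these data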
TPT1 inh – inhibitors of Candida albicans tRNA 2'-phosphotransferase TPT1; recombinant caTPT1, FP RNA substrate dephosphorylation; inhibition, % at 5 µM; 300,000 tested, 0.81% active;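 active means inhibition above the mean of all tested compounds plus 3 SD, set per screening campaign, cut at about 24% in these data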;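 further: plate controls were DMSO alone for no effect and ferristatin control at 100 nM for full effect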
CSN5 deneddyl – validation of inhibitors of human CSN-mediated cullin deneddylation. inhibition, % at 16.6 µM. shares compounds with CSN inh. Csn5 deneddylation of SCF-Nedd8OG, fluorescence polarization, 90 min. 540 tested, 62% active; in the data active means inhibition above about 50%;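 further: 0% = DMSO with enzyme and 100% = no enzyme wells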
MMP-2 counter – counter-screen for CSN deneddylation inhibitors: human MMP-2 inhibition; inhibition, % at 16.6 µM; recombinant MMP-2, FRET substrate fluorescence, 60 min; 540 tested, 33% active; shares compounds with CSN inh;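 active means corrected plate-normalized z-score of 5 or more, or -5 or less, or inhibition of 15% or more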;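 further: plate controls were DMSO wells with enzyme for no effect and buffer wells lacking MMP-2 for full effect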
Thrombin counter – blocks bovine thrombin in a CSN deneddylation counter-screen; shares compounds with CSN inh; bovine thrombin cleavage of Ub4-pepOG, fluorescence polarization; inhibition, % at 16.6 µM; 540 tested, 49% active; AID 720656;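 active means inhibition at or above a set limit, with a fluorescence interference ratio between 0.5 and a set maximum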
Target sequence (P00735 whole entry, looked up): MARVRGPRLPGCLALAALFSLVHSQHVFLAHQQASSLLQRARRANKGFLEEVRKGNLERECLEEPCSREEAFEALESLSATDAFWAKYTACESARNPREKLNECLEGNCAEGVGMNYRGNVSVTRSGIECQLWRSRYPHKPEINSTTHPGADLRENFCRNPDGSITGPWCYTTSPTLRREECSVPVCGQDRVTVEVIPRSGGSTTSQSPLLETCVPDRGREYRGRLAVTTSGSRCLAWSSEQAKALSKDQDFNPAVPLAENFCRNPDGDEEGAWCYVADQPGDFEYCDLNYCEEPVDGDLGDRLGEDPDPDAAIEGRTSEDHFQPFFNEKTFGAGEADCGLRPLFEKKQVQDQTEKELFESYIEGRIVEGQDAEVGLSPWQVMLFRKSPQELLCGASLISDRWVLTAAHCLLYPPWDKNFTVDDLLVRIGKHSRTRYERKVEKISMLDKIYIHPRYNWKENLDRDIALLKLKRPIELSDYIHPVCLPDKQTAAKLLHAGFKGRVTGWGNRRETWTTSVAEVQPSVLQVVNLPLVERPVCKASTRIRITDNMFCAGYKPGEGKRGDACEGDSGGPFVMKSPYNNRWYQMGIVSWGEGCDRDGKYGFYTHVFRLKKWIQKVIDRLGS
* marks the source's active call; other numbers are inactive results; / = not tested or not shown.

SMILES	IDE cell inh	Tb MetRS inh	CSN inh	HNF4A DNA FP	IDE cell activ	TPT1 inh	CSN5 deneddyl	MMP-2 counter	Thrombin counter
O=[N+]([O-])c1cc2oc3c(c2c(C=NCc2ccccc2)c1O)CCCC3	-3	1	74*	33	-8	1	82*	0	18*
O=C(CSc1nnc(-c2ccco2)c(-c2ccco2)n1)c1ccccc1	1	0	37*	-19	5	-1	98*	10	-13
COc1ccc(-c2cc(NC=O)c3ncc(-c4ccc(C(C)=O)cc4)n3c2)cn1	/	0	42*	22	/	/	100*	5	3
O=C(O)CSc1nnc(-c2ccc(Cl)cc2Cl)n1Cc1ccccc1	1	0	-7	-4	1	-2	/	/	/
CC(=O)Nc1ccc(NC(=O)c2cc(-c3ccc(C)c(C)c3O)n[nH]2)cc1	3	-1	-4	5	-4	2	/	/	/
O=C(CSc1nc(-c2ccc(F)cc2)nc2c1Cc1ccccc1O2)Nc1cccc(C(=O)O)c1	/	-1	43*	-87	1	/	6	30*	6
Cc1cn(-c2cc(NC(=O)c3ccc(C)c(NC(=O)c4cccc(-c5cn[nH]c(=O)c5)c4)c3)cc(C(F)(F)F)c2)cn1	-6	0	13	25	5	-1	/	/	/
Fc1cccc(Cc2c(-c3ccco3)nc3c4ccccc4ccn23)c1	/	0	49*	16	/	/	69*	5	20*
O=C(/C=C/Nc1ccc(Nc2ccccc2)cc1)c1cccs1	/	-1	37*	57*	-10	/	94*	7	-2
C[C@H](CO)N1C[C@H](C)[C@@H](CN(C)C(=O)NC2CCCCC2)Oc2c(NC(=O)Nc3ccc(C(F)(F)F)cc3)cccc2C1=O	-2	0	-1	5	3	/	/	/	/
O=C(O)COc1ccc(/C=N/NC(=O)c2ccc(-c3csc(Nc4ccc(Cl)cc4)n3)cc2)cc1	/	0	93*	-91	0	/	98*	16*	-7
CCCCCOc1ccc(Br)cc1CSC(=N)N	/	2	9	-1	4	/	/	/	/
c1ccc(CCC2CCCCN2Cc2nc(C3CC3)no2)cc1 (stereo not given)	4	-1	-1	-2	2	-2	/	/	/
O=S(=O)(Nc1c(S(=O)(=O)c2ccccc2)c2nc3ccccc3nc2n1C1CCCCC1)c1ccccc1	7	1	58*	1	1	0	47	1	1
Cc1ccc(N=Cc2cccc(O)c2O)c(C)c1	-6	-1	9	-1	0	2	/	/	/
CCOC1=C2CN(S(=O)(=O)c3ccc(C)cc3)[C@H](c3ccccc3)C[C@@H]2N(S(=O)(=O)c2ccc(C)cc2)[C@H](c2cccs2)C1	/	0	0	3	/	/	/	/	/
Cc1ccc(NC(=S)Nc2cccc3cnccc23)cc1	-3	0	31	4	3	-2	/	/	/
COc1ccccc1-c1csc(-n2ncc(C#N)c2N)n1	-1	0	68*	241	-2	7	-6	72*	17*
CN1C(=S)N(c2cccnc2)C(=O)/C1=C\c1ccc(N(C)C)cc1	/	0	47*	76*	-29	/	68*	-10	22*
COc1ccc(CCCNC(=O)C2Cc3c(-c4ccc(NC(C)=O)cc4)ccnc3O2)cc1 (stereo not given)	/	0	2	3	/	/	/	/	/
COc1cc(/C=C/C=C2/CC/C(=C/C=C/c3ccc(O)c(OC)c3)C2=O)ccc1O	/	0	115*	108	-8	/	-53	-41*	52*
Cc1ccc2c(nc3s/c(=C/c4cccs4)c(=O)n32)c1C	/	0	4	6	1	/	/	/	/
O=C1NN(c2ccccc2)C(=O)/C1=C/c1ccc(-c2ccc(C(=O)O)cc2)o1	2	0	35*	-22	2	5	60*	12	5
O=C(NCc1ccccc1F)C1CCCN(S(=O)(=O)N2CCOCC2)C1 (stereo not given)	3	0	-1	2	8	-5	/	/	/
O=C(O)c1ccc(NC(=S)NC(=O)c2ccc(-c3ccc(Br)cc3)o2)cc1	-1	0	53*	-64	-5	0	67*	16*	16*
SMILES	IDE cell inh	Tb MetRS inh	CSN inh	HNF4A DNA FP	IDE cell activ	TPT1 inh	CSN5 deneddyl	MMP-2 counter	Thrombin counter
Cc1ccc2[nH]c(=O)c(CN(CCc3ccccc3)C(c3nnnn3Cc3ccco3)C(C)C)cc2c1 (stereo not given)	1	0	38*	9	-4	15	88*	1	14
CC(=O)NC(c1ccco1)c1cc(Cl)c2ccc(Cl)nc2c1O (stereo not given)	-2	0	-1	5	1	/	/	/	/
CCOc1cc(/C=N/NC(=O)c2ccc(-c3csc(Nc4ccc(C)cc4)n3)cc2)ccc1OCC(=O)O	/	-1	49*	-15	/	/	45	30*	-5
CCOc1ccc(C(=O)NCc2ccco2)cc1Cl	1	0	2	1	-2	-2	/	/	/
CC(=O)O[C@H]1[C@H](C)OC=C[C@@H]1OC(C)=O	5	0	-5	-5	-5	-5	/	/	/
O=C(N/N=C/c1sc(=O)n(Cc2ccc(Br)cc2)c1Cl)c1ccco1	-8	-1	42*	21	5	15	47	54*	14
O=C(Nc1ccc2oc(-c3ccccc3F)nc2c1)c1ccc([N+](=O)[O-])o1	/	-1	40*	3	0	/	103*	16*	2
C[C@H]1CN([C@@H](C)CO)C(=O)CCCn2cc(nn2)CO[C@@H]1CN(C)C(=O)Nc1ccc2c(c1)OCCO2	/	1	1	1	/	/	/	/	/
CCc1cc(=O)oc2cc3occ(C)c3cc12	2	-1	-9	-2	1	-1	/	/	/
O=C(NCC1CCCO1)c1ccc(N2CCCCC2)c([N+](=O)[O-])c1 (stereo not given)	-8	0	5	-3	3	1	/	/	/
CCOC(=O)c1sc2nc3c(SCCC(=O)O)cc(C(=O)c4cc(OC)ccc4O)cn3c(=O)c2c1C	/	0	104*	-1	7	/	87*	14	2
CC[n+]1c(/C=C2\Sc3ccccc3N2C)ccc2cccc(C)c21	/	0	70*	156*	-82	/	12	-11	33
CN(C)c1ccc2nc3ccc(=O)cc-3sc2c1	/	0	55*	-18	/	/	104*	26*	14
